Data from ChEMBL document CHEMBL5214999, “Identification and Optimization of a Ligand-Efficient Benzoazepinone Bromodomain and Extra Terminal (BET) Family Acetyl-Lysine Mimetic into the Oral Candidate Quality Molecule I-BET432” (J Med Chem, 2022).
pIC50, pKd: −log10 of the molar value. Values after ≈ are worked out from the molar mass of the structure shown. Each block holds one molecule with its values, some of them ahead of it.

How the values were obtained:
[1] = Unbound volume of distribution at steady state in Beagle dog at 1.5 mg/kg, po or 0.5 mg/kg, iv measured upto 24 hrs by LC-MS/MS analysis; type: ADME, organism-based, Canis lupus familiaris; conditions: in vivo
In short: (§1)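 Male Wistar Han rats and beagle dogs were dosed iv as a 1 h infusion in DMSO with 10% (w/v) Kleptose HPB in saline (2%:98% or 5%:95% v/v). Oral doses were given in 1% (w/v) methylcellulose (400 cps) aqueous suspension. Oral values are means of n = 3 and iv values n = 1 unless otherwise noted.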

Cytochrome P450 3A4 = Cytochrome P450 3A4 (Homo sapiens, UniProt P08684); experiment: Inhibition of CYP3A4 (unknown origin); type: ADME
[2] = Volume of distribution at steady state in Beagle dog at 1.5 mg/kg, po or 0.5 mg/kg, iv measured upto 24 hrs by LC-MS/MS analysis; type: ADME, organism-based, Canis lupus familiaris; conditions: in vivo, read-out: Vdss; in short: as §1
[3] = Intrinsic clearance in human hepatocytes measured after 120 mins by LC-MS/MS analysis; type: ADME, cell-based, Hepatocyte; conditions: 2 h
[4] = Unbound fraction in Beagle dog at 1.5 mg/kg, po or 0.5 mg/kg, iv measured upto 24 hrs by LC-MS/MS analysis; type: ADME, organism-based, Canis lupus familiaris; conditions: in vivo
[5] = Unbound clearance in Wistar Han rat blood at 3 mg/kg, po or 1 mg/kg, iv measured upto 24 hrs by LC-MS/MS analysis; type: ADME, organism-based; conditions: in vivo; in short: as §1
[6] = Lipophilicity, logD of compound at pH 7.4 by Chromatography; type: physicochemical; conditions: buffer
[7] = molecular target: T1, Bromodomain-containing protein 4 (Homo sapiens, UniProt O60885); experiment: Inhibition of BRD4 BD1 (unknown origin) measured by TR-FRET assay
[8] = Unbound fraction in Wistar Han rat at 3 mg/kg, po or 1 mg/kg, iv measured upto 24 hrs by LC-MS/MS analysis; type: ADME, organism-based; conditions: in vivo
[9] = Oral bioavailability in Wistar Han rat at 3 mg/kg measured upto 24 hrs by LC-MS/MS analysis; type: ADME, organism-based; conditions: in vivo; in short: as §1
[10] = Volume of distribution at steady state in Wistar Han rat at 3 mg/kg, po or 1 mg/kg, iv measured upto 24 hrs by LC-MS/MS analysis; type: ADME, organism-based; conditions: in vivo, read-out: Vdss; in short: as §1
[11] = Stability of compound in simulated gastric fluid assessed as half-life at pH 6 to 10 in presence of hydrogen peroxide; type: ADME
In short: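 The compound was held at 40 °C in pH 10 medium, pH 6 medium and simulated gastric fluid, each with and without hydrogen peroxide as oxidant, and degradation was monitored.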

[12] = Half-life in Wistar Han rat at 3 mg/kg, po or 1 mg/kg, iv measured upto 24 hrs by LC-MS/MS analysis; type: ADME, organism-based; conditions: in vivo; in short: as §1
[13] = Intrinsic clearance in dog hepatocytes incubated upto 45 mins by LC-MS/MS analysis; type: ADME, cell-based, Canis lupus familiaris, Hepatocyte; conditions: 0.75 h
[14] = molecular target: T2, Transcription intermediary factor 1-alpha (Homo sapiens, UniProt O15164); experiment: Binding affinity to human TRIM24 bromodomain by BROMOscan method
T2 sequence (O15164 whole entry): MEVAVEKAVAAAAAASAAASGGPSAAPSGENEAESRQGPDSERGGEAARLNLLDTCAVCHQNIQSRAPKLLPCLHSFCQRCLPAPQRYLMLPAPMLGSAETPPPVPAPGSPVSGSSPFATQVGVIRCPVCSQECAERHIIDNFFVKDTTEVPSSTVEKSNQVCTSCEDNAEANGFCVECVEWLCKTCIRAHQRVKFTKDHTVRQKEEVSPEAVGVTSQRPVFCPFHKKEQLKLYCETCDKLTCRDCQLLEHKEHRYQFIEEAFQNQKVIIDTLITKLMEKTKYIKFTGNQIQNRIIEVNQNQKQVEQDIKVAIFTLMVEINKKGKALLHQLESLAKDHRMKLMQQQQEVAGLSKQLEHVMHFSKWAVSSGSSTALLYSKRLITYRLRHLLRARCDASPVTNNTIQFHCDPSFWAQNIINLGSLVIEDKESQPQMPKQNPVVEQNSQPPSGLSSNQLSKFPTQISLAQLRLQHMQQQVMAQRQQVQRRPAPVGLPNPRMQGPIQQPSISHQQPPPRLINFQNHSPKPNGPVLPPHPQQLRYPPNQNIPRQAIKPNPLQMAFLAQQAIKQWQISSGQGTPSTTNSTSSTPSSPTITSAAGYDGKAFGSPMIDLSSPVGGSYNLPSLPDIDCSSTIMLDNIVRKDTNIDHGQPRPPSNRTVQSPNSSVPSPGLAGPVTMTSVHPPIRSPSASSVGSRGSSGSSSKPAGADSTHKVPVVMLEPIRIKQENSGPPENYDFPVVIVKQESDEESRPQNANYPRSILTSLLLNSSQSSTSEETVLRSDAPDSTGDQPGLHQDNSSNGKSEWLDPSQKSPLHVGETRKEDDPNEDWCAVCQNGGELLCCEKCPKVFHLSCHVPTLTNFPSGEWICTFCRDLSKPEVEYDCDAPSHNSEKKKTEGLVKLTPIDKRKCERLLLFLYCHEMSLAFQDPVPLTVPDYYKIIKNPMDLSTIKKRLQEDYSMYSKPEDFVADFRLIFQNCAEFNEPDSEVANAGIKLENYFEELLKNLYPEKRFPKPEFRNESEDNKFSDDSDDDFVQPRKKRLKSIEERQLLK

[15] = Unbound volume of distribution at steady state in Wistar Han rat at 3 mg/kg, po or 1 mg/kg, iv measured upto 24 hrs by LC-MS/MS analysis; type: ADME, organism-based; conditions: in vivo; in short: as §1
[16] = molecular target: Voltage-gated inwardly rectifying potassium channel KCNH2 (Homo sapiens, UniProt Q12809); experiment: Inhibition of hERG; type: toxicity
[17] = molecular target: T1, Bromodomain-containing protein 4; experiment: Inhibition of BRD4 BD2 (unknown origin) measured by TR-FRET assay
[18] = Intrinsic clearance in rat hepatocytes after 60 mins by LC-MS/MS analysis; type: ADME, cell-based, Hepatocyte; conditions: 1 h
[19] = Artificial membrane permeability of the compound; type: ADME; conditions: PAMPA; read-out: permeability
[20] = Clearance in Beagle dog blood at 1.5 mg/kg, po or 0.5 mg/kg, iv measured upto 24 hrs by LC-MS/MS analysis; type: ADME, organism-based, Canis lupus familiaris; conditions: whole blood; in short: as §1
[21] = Half-life in Beagle dog at 1.5 mg/kg, po or 0.5 mg/kg, iv measured upto 24 hrs by LC-MS/MS analysis; type: ADME, organism-based, Canis lupus familiaris; conditions: in vivo; in short: as §1
C-C motif chemokine 2 = C-C motif chemokine 2 (Homo sapiens, UniProt P13500); experiment: Inhibition of MCP-1 in LPS-stimulated human whole blood incubate for 24 hrs by immuno assay; type: tissue-based
[22] = Clearance in Wistar Han rat blood at 3 mg/kg, po or 1 mg/kg, iv measured upto 24 hrs by LC-MS/MS analysis; type: ADME, organism-based; conditions: whole blood; in short: as §1
[23] = Solubility of the compound at pH 6.5 in fast state simulated intestinal fluid incubated for 16 hrs by HPLC analysis; type: physicochemical; conditions: fasted state simulated intestinal fluid
[24] = Unbound clearance in Beagle dog blood at 1.5 mg/kg, po or 0.5 mg/kg, iv measured upto 24 hrs by LC-MS/MS analysis; type: ADME, organism-based, Canis lupus familiaris; conditions: in vivo; in short: as §1
[25] = Oral bioavailability in Beagle dog at 1.5 mg/kg measured upto 24 hrs by LC-MS/MS analysis; type: ADME, organism-based, Canis lupus familiaris; conditions: in vivo; in short: as §1
[26] = Clearance in Wistar Han rat blood at 2.9 mg/kg, po or 2.1 mg/kg, iv measured upto 24 hrs by LC-MS/MS analysis; type: ADME, organism-based; conditions: whole blood; in short: as §1
[27] = Volume of distribution at steady state in Wistar Han rat at 2.9 mg/kg, po or 2.1 mg/kg, iv measured upto 24 hrs by LC-MS/MS analysis; type: ADME, organism-based; conditions: in vivo, read-out: Vdss; in short: as §1
[28] = Half-life in Wistar Han rat at 2.9 mg/kg, po or 2.1 mg/kg, iv measured upto 24 hrs by LC-MS/MS analysis; type: ADME, organism-based; conditions: in vivo; in short: as §1
[29] = Oral bioavailability in Wistar Han rat at 2.9 mg/kg measured upto 24 hrs by LC-MS/MS analysis; type: ADME, organism-based; conditions: in vivo; in short: as §1

Chain of C-C motif chemokine 2 (P13500 whole entry): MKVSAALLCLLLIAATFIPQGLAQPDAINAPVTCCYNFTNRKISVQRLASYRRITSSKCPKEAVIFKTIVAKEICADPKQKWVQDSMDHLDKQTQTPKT
Chain of Voltage-gated inwardly rectifying potassium channel KCNH2 (Q12809 whole entry): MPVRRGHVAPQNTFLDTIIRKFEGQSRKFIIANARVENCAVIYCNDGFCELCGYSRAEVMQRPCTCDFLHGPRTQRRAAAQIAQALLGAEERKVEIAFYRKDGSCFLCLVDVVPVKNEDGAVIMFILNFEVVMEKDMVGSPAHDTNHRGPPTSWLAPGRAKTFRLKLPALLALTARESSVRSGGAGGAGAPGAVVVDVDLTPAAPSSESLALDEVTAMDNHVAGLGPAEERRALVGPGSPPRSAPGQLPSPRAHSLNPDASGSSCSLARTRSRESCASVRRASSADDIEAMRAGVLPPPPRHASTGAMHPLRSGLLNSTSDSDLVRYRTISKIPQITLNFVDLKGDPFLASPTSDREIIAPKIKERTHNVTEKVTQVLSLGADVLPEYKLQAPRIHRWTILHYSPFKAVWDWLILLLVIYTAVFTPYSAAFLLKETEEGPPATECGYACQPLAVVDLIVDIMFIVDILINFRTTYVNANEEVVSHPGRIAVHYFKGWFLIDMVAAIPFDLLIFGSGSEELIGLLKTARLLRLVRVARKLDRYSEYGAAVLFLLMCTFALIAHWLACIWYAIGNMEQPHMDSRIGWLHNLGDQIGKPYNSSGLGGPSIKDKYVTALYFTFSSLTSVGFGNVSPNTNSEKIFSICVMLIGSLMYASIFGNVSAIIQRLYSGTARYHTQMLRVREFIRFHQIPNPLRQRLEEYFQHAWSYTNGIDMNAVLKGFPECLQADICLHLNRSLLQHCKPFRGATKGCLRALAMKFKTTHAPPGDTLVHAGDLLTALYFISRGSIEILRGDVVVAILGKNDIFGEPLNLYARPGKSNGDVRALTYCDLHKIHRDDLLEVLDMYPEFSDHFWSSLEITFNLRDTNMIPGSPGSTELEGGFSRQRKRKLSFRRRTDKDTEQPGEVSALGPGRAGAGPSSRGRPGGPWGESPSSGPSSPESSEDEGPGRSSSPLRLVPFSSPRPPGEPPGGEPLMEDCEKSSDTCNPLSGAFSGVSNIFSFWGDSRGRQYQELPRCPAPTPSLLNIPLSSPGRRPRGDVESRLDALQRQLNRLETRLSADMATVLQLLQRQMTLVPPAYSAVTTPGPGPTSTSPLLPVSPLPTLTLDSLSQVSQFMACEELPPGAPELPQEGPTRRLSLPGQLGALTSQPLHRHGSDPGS
Chain of Cytochrome P450 3A4 (P08684 whole entry): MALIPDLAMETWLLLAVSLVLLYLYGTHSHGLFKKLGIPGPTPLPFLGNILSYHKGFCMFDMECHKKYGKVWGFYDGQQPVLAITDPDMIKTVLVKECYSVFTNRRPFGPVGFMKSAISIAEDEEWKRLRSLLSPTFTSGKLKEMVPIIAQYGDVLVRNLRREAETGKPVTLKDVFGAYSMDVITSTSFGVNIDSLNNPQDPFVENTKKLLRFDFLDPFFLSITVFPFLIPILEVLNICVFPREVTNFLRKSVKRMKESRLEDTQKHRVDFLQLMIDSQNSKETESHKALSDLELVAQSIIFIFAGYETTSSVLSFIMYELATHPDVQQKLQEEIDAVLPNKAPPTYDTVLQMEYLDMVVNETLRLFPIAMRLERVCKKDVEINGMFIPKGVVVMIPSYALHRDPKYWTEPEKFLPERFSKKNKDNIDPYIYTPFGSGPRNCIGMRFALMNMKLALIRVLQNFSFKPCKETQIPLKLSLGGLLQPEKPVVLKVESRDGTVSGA

Vduss [1]: 5.7 L/kg
pIC50 (Cytochrome P450 3A4): < 4.40
Vd [2]: 2.7 L/kg
CLH [3]: < 0.45 mL/min/g
Fu [4]: 0.47
CL free [5]: 38 mL/min/kg
chromatographic logD [6]: 1.3
pIC50 [7]: 7.50
Fu [8]: 0.68
bioavailability [9]: 67%
Vd [10]: 1.3 L/kg
half-life [11]: > 41.7 days
half-life [12]: 44.4 min
CLH [13]: < 0.65 mL/min/g
pKd [14]: 5.90
Vduss [15]: 1.9 L/kg
pIC50 [17]: 7.20
CLH [18]: < 0.8 mL/min/g
Papp [19]: 3.1 ×10⁻⁶ cm/s
clearance [20]: 28 mL/min/kg
half-life [21]: 84 min
pIC50 (C-C motif chemokine 2): 7.40
clearance [22]: 26 mL/min/kg
solubility at 16 h [23]: > 1000 µg/mL
CL free [24]: 60 mL/min/kg
bioavailability [25]: 79%
Structure (SMILES): C[C@H]1C(=O)N(C)C=C(c2cnn(C)c2)c2cc([C@@H](O)CO)ccc21
pIC50 [16]: < 4.30

CLH [3]: < 0.45 mL/min/g
chromatographic logD [6]: 0.9
pIC50 [7]: 7.60
clearance [26]: 37 mL/min/kg
Vd [27]: 1.5 L/kg
half-life [28]: 45.6 min
bioavailability [29]: 13%
pIC50 [17]: 7.40
CLH [18]: < 0.8 mL/min/g
Papp [19]: 0.7 ×10⁻⁶ cm/s
pIC50 (C-C motif chemokine 2): 7.50
solubility at 16 h [23]: 417 µg/mL (≈ 1330 µM)
Structure (SMILES): C[C@H]1C(=O)N(C)C=C(c2cn[nH]c2)c2cc([C@@H](O)CO)ccc21
